Our source for the IC50 and GI50 values is ChEMBL document CHEMBL4004828, “Synthesis and biological evaluation of fluorinated N-benzoyl and N-phenylacetoyl derivatives of 3-(4-aminophenyl)-coumarin-7-O-sulfamate as steroid sulfatase inhibitors” (Eur J Med Chem, 2017).

Molecules are shown by their SMILES. Where only a bound is given, the exact number is not on record here.

One experiment deals with T1, Steryl-sulfatase (Homo sapiens, UniProt P08842).
T1 sequence (P08842 whole entry): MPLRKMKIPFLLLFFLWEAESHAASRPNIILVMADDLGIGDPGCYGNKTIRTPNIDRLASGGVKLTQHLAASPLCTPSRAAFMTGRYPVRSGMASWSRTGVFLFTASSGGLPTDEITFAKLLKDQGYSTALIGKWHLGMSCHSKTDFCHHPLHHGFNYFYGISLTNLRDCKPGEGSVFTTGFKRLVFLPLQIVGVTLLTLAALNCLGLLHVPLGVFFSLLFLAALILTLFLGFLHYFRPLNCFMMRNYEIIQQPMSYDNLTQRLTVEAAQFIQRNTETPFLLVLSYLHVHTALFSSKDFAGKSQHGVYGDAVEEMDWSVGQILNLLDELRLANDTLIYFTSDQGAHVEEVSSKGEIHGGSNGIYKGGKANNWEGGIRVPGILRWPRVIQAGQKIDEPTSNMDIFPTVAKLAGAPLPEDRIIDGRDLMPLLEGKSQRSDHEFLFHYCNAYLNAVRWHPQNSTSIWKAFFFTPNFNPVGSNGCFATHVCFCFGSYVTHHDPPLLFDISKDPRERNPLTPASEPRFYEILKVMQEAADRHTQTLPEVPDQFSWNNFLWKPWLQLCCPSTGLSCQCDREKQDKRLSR
In words: Inhibition of human placenta steroid sulfatase using p-nitrophenyl sulfate as substrate after 15 mins. The essentials:
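STS extracted from human placenta, purified to homogeneity by multi-step chromatography; 5 U enzyme in 20 mM Tris–HCl pH 7.4 with 3 mM p-nitrophenyl sulfate and inhibitor 0.01–100 µM, 37 °C for 15 min. Stopped with 1 M NaOH; released p-nitrophenol read at 405 nm. Triplicate measurements; IC50 calculated.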

For a further experiment, the system named is MCF7. In words: Cytotoxicity against human MCF7 cells assessed as growth inhibition after 120 hrs by MTT assay. It counts as functional. The conditions noted are these: MCF7, 120 h. A digest of the protocol:
(§1)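 Cells grown in phenol red-free high-glucose DMEM with 10% FBS, penicillin (62.6 µg/mL) and streptomycin (40 µg/mL) at 37 °C, 10% CO2, screened for Mycoplasma. Exponentially growing cells exposed to test agents for 120 h; viability read by MTT assay; GI50 derived.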
On the technique in general: Tetrazolium dyes change colour on reduction, which living cells bring about.

In the next experiment the test system is MDA-MB-231. The experiment can be described thus: Cytotoxicity against human MDA-MB-231 cells assessed as growth inhibition after 120 hrs by MTT assay. It counts as functional. The conditions noted are these: MDA-MB-231, 120 h. A digest of the protocol: as §1
A further experiment has as its system SK-BR-3. The experiment can be described thus: Cytotoxicity against human SKBR3 cells assessed as growth inhibition after 120 hrs by MTT assay. Particulars: SK-BR-3, 120 h. It is filed as functional. A digest of the protocol: as §1
For a further experiment, the system named is T47D. In words: Cytotoxicity against human T47D cells assessed as growth inhibition after 120 hrs by MTT assay. It is filed as functional. The essentials: as §1

Usually IC50 stands for the concentration at which inhibition is half-maximal. Read a low IC50 as higher potency. Compound `NS(=O)(=O)Oc1ccc2cc(-c3ccc(NC(=O)Cc4ccc(F)c(F)c4)cc3)c(=O)oc2c1` registered an IC50 against Steryl-sulfatase of 0.36 µM.

As to `NS(=O)(=O)Oc1ccc2cc(-c3ccc(NC(=O)Cc4ccccc4)cc3)c(=O)oc2c1`, at Steryl-sulfatase, the concentration for half-maximal inhibition (IC50) was found to be 0.26 µM.

Broadly, the GI50 is the concentration at which growth is held to half of that of the control. For the compound `NS(=O)(=O)Oc1ccc2cc(-c3ccc(F)c(F)c3)c(=O)oc2c1`, the GI50 was 30 µM in the experiment with MCF7, 61.5 µM in the experiment on MDA-MB-231, over 100 µM in the experiment with SK-BR-3 and 43 µM in the experiment on T47D. Further, at Steryl-sulfatase, the IC50 amounted to 0.28 µM.

For the compound `NS(=O)(=O)Oc1ccc2ccc(=O)oc2c1`, the GI50 in the experiment with MCF7, in the experiment with MDA-MB-231, in the experiment on SK-BR-3 and in the experiment on T47D was over 100 µM throughout. Further, the half-maximal inhibitory concentration (IC50) on Steryl-sulfatase was 1.38 µM.

The compound `NS(=O)(=O)Oc1ccc2cc(-c3ccc(NC(=O)Cc4ccc(F)c(C(F)(F)F)c4)cc3)c(=O)oc2c1` registered a 50% inhibitory concentration (IC50) against Steryl-sulfatase of 0.38 µM.

Turning to `NS(=O)(=O)Oc1ccc2cc(-c3cc(F)c(F)c(F)c3)c(=O)oc2c1`, the GI50 amounted to 32.6 µM in the experiment on MCF7, 56.3 µM in the experiment on MDA-MB-231, 61.3 µM with SK-BR-3 and 30.7 µM with T47D. This compound gave an IC50 at Steryl-sulfatase of 0.29 µM.

At Steryl-sulfatase, `NS(=O)(=O)Oc1ccc2cc(-c3ccc(NC(=O)Cc4ccc(OC(F)(F)F)cc4)cc3)c(=O)oc2c1` yielded a half-inhibitory concentration (IC50) of 0.44 µM.

As for `CC/C(=C(\c1ccccc1)c1ccc(OCCN(C)C)cc1)c1ccccc1` [TAMOXIFEN], the GI50 was 6.8 µM with MCF7, 15.1 µM in the experiment on MDA-MB-231, 12.5 µM with SK-BR-3 and 10.6 µM in the experiment with T47D.

Take `NS(=O)(=O)Oc1ccc2cc(-c3ccc(NC(=O)Cc4cc(F)c(F)c(F)c4)cc3)c(=O)oc2c1`: the GI50 in the experiment on MCF7 was found to be 31.3 µM; in the experiment on MDA-MB-231, 11.7 µM; with SK-BR-3, 36.1 µM; in the experiment on T47D, 13.7 µM. On Steryl-sulfatase, this compound came in with an IC50 of 0.3 µM.

As to `NS(=O)(=O)Oc1ccc2cc(-c3ccc(NC(=O)c4ccc(F)cc4)cc3)c(=O)oc2c1`, the GI50 in the experiment on MCF7, in the experiment on MDA-MB-231, in the experiment on SK-BR-3 and in the experiment on T47D was over 100 µM each time. For the same compound, the 50% inhibitory concentration (IC50) at Steryl-sulfatase came to 0.21 µM.

Compound `NS(=O)(=O)Oc1ccc2cc(-c3ccc([N+](=O)[O-])cc3)c(=O)oc2c1` came in with an IC50 on Steryl-sulfatase of 0.29 µM.

`NS(=O)(=O)Oc1ccc2cc(-c3ccc(NC(=O)c4c(F)c(F)c(F)c(F)c4F)cc3)c(=O)oc2c1`: the IC50 against Steryl-sulfatase stood at 0.23 µM.

`NS(=O)(=O)Oc1ccc2cc(-c3ccc(NC(=O)c4ccccc4)cc3)c(=O)oc2c1`: at Steryl-sulfatase, inhibition was half-maximal at 0.49 µM (IC50).

For the compound `NS(=O)(=O)Oc1ccc2cc(-c3ccc(NC(=O)c4ccc(F)c(F)c4)cc3)c(=O)oc2c1`, the GI50 in the experiment with MCF7, with MDA-MB-231, with SK-BR-3 and in the experiment on T47D was over 100 µM in each case. This compound also gave an IC50 against Steryl-sulfatase of 0.18 µM.

In turn, `NS(=O)(=O)Oc1ccc2cc(-c3ccc(NC(=O)Cc4c(F)c(F)c(F)c(F)c4F)cc3)c(=O)oc2c1` returned an IC50 against Steryl-sulfatase of 0.34 µM.
